Reference: ChEMBL document CHEMBL2029265, “2-(Pyrrolidin-1-yl)ethyl-3,4-dihydroisoquinolin-1(2H)-one derivatives as potent and selective histamine-3 receptor antagonists” (J Med Chem, 2012)

Tests used:
[1] = Elimination half life in beagle dog at 2 mg/kg, iv administered as single bolus dose; format: ADME, organism-based, Canis lupus familiaris; parameters: dose 2 mg/kg, route intravenous; details: in vivo, read-out: beta t1/2 (converted)
Outline: (§1)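 Male beagle dogs received a single intravenous bolus dose of 2 mg/kg. Plasma clearance, volume of distribution and elimination half-life were determined.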

[2] = Clearance in beagle dog at 2 mg/kg, iv administered as single bolus dose; format: ADME, organism-based, Canis lupus familiaris; parameters: dose 2 mg/kg, route intravenous; details: in vivo; outline: as §1
[3] = Cmax in Long Evans rat at 10 mg/kg, po administered as single dose; format: ADME, organism-based; parameters: dose 10 mg/kg, route oral; details: in vivo
Outline: (§2)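 Male Long Evans rats received one oral dose of 10 mg/kg, formulated in 2% Tween/0.5% methyl cellulose in water. Plasma pharmacokinetic parameters were derived from this single dose.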

Salmonella typhimurium = assay: Mutagenic activity in Salmonella typhimurium assessed as revertants by Ames test; format: toxicity, organism-based; details: salmonella enterica subsp. enterica serovar typhimurium
Outline: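 Screening Ames bacterial reverse mutation assay in Salmonella typhimurium, run at multiple dosages.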

[4] = Toxicity in rat; format: organism-based; details: in vivo
Outline: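 14-day repeat-dose study in rats at 60, 200 and 600 mg/kg/day, with clinical observation and tissue findings; maximum tolerated dose derived from findings across dose groups.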

Rattus norvegicus [5] = assay: Toxicity in rat assessed as respiratory distress at 600 mg/kg/day administered for 14 days as repeat dose; format: organism-based; details: in vivo, 336 h
Canis familiaris [6] = assay: Toxicity in dog assessed as arrhythmia at 20 mg/kg/day administered for 14 days as repeat dose; format: organism-based, Canis lupus familiaris; details: in vivo, 336 h
Outline: (§3)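 Dogs dosed for 14 days in a repeat-dose toxicity study at 20, 60 and 120 mg/kg/day. Clinical signs and QTc monitored.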

[7] = Tmax in Long Evans rat at 10 mg/kg, po administered as single dose; format: ADME, organism-based; parameters: dose 10 mg/kg, route oral; details: in vivo
Outline: (§4)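 Male Long Evans rats, single oral dose 10 mg/kg in 2% Tween/0.5% methyl cellulose in water. Plasma pharmacokinetics.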

[8] = Toxicity in dog; format: organism-based, Canis lupus familiaris; details: in vivo
Outline: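 14-day repeat-dose study in dogs at 20, 60 and 120 mg/kg/day, with clinical observation including cardiac rhythm and QTc; maximum tolerated dose derived from findings across dose groups.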

[9] = Oral bioavailability in Long Evans rat at 10 mg/kg administered as single dose; format: ADME, organism-based; details: in vivo; outline: as §2
[10] = Volume of distribution in beagle dog at 2 mg/kg, iv administered as single bolus dose; format: ADME, organism-based, Canis lupus familiaris; parameters: dose 2 mg/kg, route intravenous; details: in vivo
Outline: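 Male beagle dogs, single intravenous bolus 2 mg/kg. Plasma pharmacokinetics.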

[11] = Elimination half life in Long Evans rat at 2 mg/kg, iv administered as single bolus dose; format: ADME, organism-based; parameters: dose 2 mg/kg, route intravenous; details: in vivo, read-out: beta t1/2 (converted)
Outline: (§5)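 Male Long Evans rats were given a single intravenous bolus of 2 mg/kg in DMSO/80% PEG 200. Clearance, volume of distribution and elimination half-life were derived.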

[12] = AUC (0 to infinity) in Long Evans rat at 10 mg/kg, po administered as single dose; format: ADME, organism-based; parameters: dose 10 mg/kg, route oral, time infinity; details: plasma; outline: as §2
[13] = Clearance in Long Evans rat at 2 mg/kg, iv administered as single bolus dose; format: ADME, organism-based; parameters: dose 2 mg/kg, route intravenous; details: in vivo; outline: as §5
[14] = Oral bioavailability in beagle dog at 10 mg/kg administered as single dose; format: ADME, organism-based, Canis lupus familiaris; details: in vivo
Canis familiaris [15] = assay: Toxicity in dog assessed as QTc prolongation at 20 mg/kg/day administered for 14 days as repeat dose; format: organism-based, Canis lupus familiaris; details: in vivo, 336 h; outline: as §3
Rattus norvegicus [16] = assay: Reversal of time-induced cognitive deficit in po dosed rats by novel object recognition test; format: functional; details: read-out: MED
[17] = Volume of distribution in Long Evans rat at 2 mg/kg, iv administered as single bolus dose; format: ADME, organism-based; parameters: dose 2 mg/kg, route intravenous; details: in vivo
Outline: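 Male Long Evans rats, single intravenous bolus 2 mg/kg, vehicle DMSO/80% PEG 200. Plasma pharmacokinetics.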

[18] = Terminal half life in Long Evans rat at 10 mg/kg, po administered as single dose; format: ADME, organism-based; parameters: dose 10 mg/kg, route oral; details: in vivo, read-out: beta t1/2 (converted); outline: as §4
Canis familiaris [19] = assay: Toxicity in dog assessed as convulsions at >/= 60 mg/kg/day administered for 14 days as repeat dose; format: organism-based, Canis lupus familiaris; details: in vivo, 336 h; outline: as §3
Mus musculus = assay: Reversal of MK-801-induced memory deficit in po dosed mice at measured after 24 hrs by social odor recognition test; details: read-out: MED
Rattus norvegicus [20] = assay: Toxicity in rat assessed as epithelial hyperplasia at 600 mg/kg/day administered for 14 days as repeat dose; format: organism-based; details: in vivo, 336 h

With `CN(C)C(=O)c1ccc(-c2ccc3c(c2)CCN(CCN2CCCC2)C3=O)cc1.Cl` the half-life [1] was 96 min, the clearance [2] was 23 mL/min/kg and the Cmax [3] was 989 ng/mL. The Activity (Salmonella typhimurium) was “Non-toxic”, the MTD [4] was 200 mg/kg/day and the Activity (Rattus norvegicus [5]) was “Toxic”. For the same molecule, the Activity (Canis familiaris [6]) was “Toxic”, the Tmax [7] was 18 min and the MTD [8] was 20 mg/kg/day. It also gave a bioavailability [9] of 85%, a Vd [10] of 3.1 L/kg and a half-life [11] of 18 min. The AUC(0-inf) [12] was 1650 ng·h/mL, the clearance [13] was 87 mL/min/kg and the bioavailability [14] was 57%. The Activity (Canis familiaris [15]) was “Toxic”, the minimal effective dose (Rattus norvegicus [16]) was 1 mg/kg and the Vd [17] was 2.1 L/kg. For the same molecule, the half-life [18] was 48 min, the Activity (Canis familiaris [19]) was “Toxic” and the minimal effective dose (Mus musculus) was 1 mg/kg. The Activity (Rattus norvegicus [20]) was “Toxic”.
